Measurements reported in ChEMBL document CHEMBL4616681, “Discovery of 3-Pyridyl Isoindolin-1-one Derivatives as Potent, Selective, and Orally Active Aldosterone Synthase (CYP11B2) Inhibitors” (J Med Chem, 2020).
Activity calls are given as the source filed them.

What was measured:
Cynomolgus monkey [1] = test: In vivo inhibition of CYP11B2 in cynomolgus monkey assessed as reduction in ACTH-induced 11-deoxycorticosterone at 0.01 to 10 mg/kg, po preincubated for 1 hr followed by ACTH challenge and measured after 60 mins by LC/MS-MS analysis; assay type: functional, organism-based; details: Macaca fascicularis
How it was run: (§1)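 Cynomolgus monkeys preselected as Synacthen responders (at least 2-fold rise in aldosterone, cortisol and corticosterone). Two animals per group. Oral vehicle or compound at 0.01–10 mg/kg in hydroxyethylcellulose/polysorbate 80/paraben suspension (2 mL/kg) at T=0, then 14.5 µg/kg Synacthen i.m. at 1 hr. EDTA blood drawn from -5 min to 24 h. Plasma steroids measured by LC/MS-MS; data shown 60 min after challenge.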

Cynomolgus monkey [2] = test: In vivo inhibition of CYP11B2 in cynomolgus monkey assessed as reduction in ACTH-induced corticosterone at 0.01 to 10 mg/kg, po preincubated for 1 hr followed by ACTH challenge and measured after 60 mins by LC/MS-MS analysis; assay type: functional, organism-based; details: Macaca fascicularis; how it was run: as §1
Cynomolgus monkey [3] = test: In vivo inhibition of CYP11B2 in cynomolgus monkey assessed as reduction in ACTH-induced aldosterone at 0.01 to 10 mg/kg, po preincubated for 1 hr followed by ACTH challenge and measured after 60 mins by LC/MS-MS analysis; assay type: functional, organism-based; details: Macaca fascicularis; how it was run: as §1
[4] = target: T1, Cytochrome P450 11B2, mitochondrial (Homo sapiens, UniProt P19099); test: Inhibition of human CYP11B2 expressed in human renal leiomyoblastoma cells harboring FDXR/FDX using 1-deoxycorticosterone as substrate by HTRF assay; assay type: cell-based
T1 sequence (P19099 whole entry): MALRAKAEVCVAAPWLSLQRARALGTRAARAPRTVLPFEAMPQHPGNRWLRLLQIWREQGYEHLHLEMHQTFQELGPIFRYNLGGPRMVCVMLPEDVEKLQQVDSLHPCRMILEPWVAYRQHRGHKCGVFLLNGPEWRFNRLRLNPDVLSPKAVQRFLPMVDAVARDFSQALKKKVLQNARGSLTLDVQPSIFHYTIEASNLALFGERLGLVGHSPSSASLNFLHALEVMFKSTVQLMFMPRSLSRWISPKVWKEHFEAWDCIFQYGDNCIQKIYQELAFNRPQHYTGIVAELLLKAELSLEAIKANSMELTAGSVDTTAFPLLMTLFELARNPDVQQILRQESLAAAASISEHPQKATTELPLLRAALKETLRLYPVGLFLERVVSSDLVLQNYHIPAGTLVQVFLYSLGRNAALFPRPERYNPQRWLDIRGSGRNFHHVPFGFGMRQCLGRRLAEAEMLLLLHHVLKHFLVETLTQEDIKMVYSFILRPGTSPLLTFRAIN
How it was run: (§2)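 Cells with endogenous FDXR/FDX and no detectable CYP11B activity, stably transfected (CMV promoter, neomycin selection, G-418 400 µg/mL) with CYP11B1 or CYP11B2 of the named species. Assayed in DMEM/F12 with 2.5% charcoal-treated FCS. Substrate 1 µM 11-deoxycorticosterone (B2) or 11-deoxycortisol (B1), 16 hr. Aldosterone or cortisol in supernatant measured by HTRF. IC50 from 4-parameter MMF fit; selectivity factor is the B1/B2 IC50 ratio.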

[5] = Permeability of the compound measured at 18 hrs by PAMPA; assay type: ADME; details: read-out: permeability
How it was run: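 PAMPA sandwich format. Donor: compound diluted to 150 μM (DMSO <2%) in 0.05 M MOPSO pH 6.5 with 0.5% glycocholic acid. Acceptor: 0.05 M MOPSO pH 6.5. Membrane of 10% egg lecithin with 0.5% cholesterol in dodecane. Donor measured at start; acceptor and donor measured at ~18 hr.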

[6] = Inhibition of cynomolgus monkey CYP11B2 expressed in human G401 cells using 1-deoxycorticosterone as substrate by HTRF assay; assay type: cell-based, Macaca fascicularis; details: g-401; how it was run: as §2
[7] = Intrinsic clearance in rat liver microsomes preincubated for 10 mins followed by NADPH regenerating system addition and measured up to 30 mins by LC/MS-MS analysis; assay type: ADME, Microsome
How it was run: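 Liver microsomes at 0.5 mg protein/mL in 100 mM potassium phosphate, pH 7.4. Compound preincubated 10 min at 37 °C. Intrinsic clearance scaled using the well-stirred liver model.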

[8] = Plasma clearance in Wister-Han rat at 1 mg/kg, iv administered as single dose by LC/MS-MS analysis; assay type: ADME, organism-based; details: Wistar-Han
How it was run: (§3)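 Male Wistar-Han rats, single dose. IV 1 mg/kg, compound at 0.5 mg/mL in NMP:saline 30/70 (v/v). Oral 3 mg/kg, 0.25 mg/mL in 2% Klucel with 0.1% Polysorbate 80. Three rats per time point. Heparinized blood taken at eight (iv) or seven (po) time points, plasma stored at -20 °C. Plasma levels by LC/MS-MS. Non-compartmental analysis.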

[9] = AUC (0 to infinity) in Wister-Han rat at 3 mg/kg, po administered as single dose by LC/MS-MS analysis; assay type: ADME, organism-based; design: dose 3 mg/kg, route oral, time infinity; details: Wistar-Han, in vivo; how it was run: as §3
[10] = Oral bioavailability in Wister-Han rat at 3 mg/kg administered as single dose by LC/MS-MS analysis; assay type: ADME, organism-based; details: Wistar-Han, in vivo; how it was run: as §3
[11] = Protein binding in rat plasma assessed as unbound fraction at 1 uM by micro-equilibrium dialysis based LC-MS/MS analysis; assay type: ADME, cell-free
How it was run: (§4)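 Equilibrium dialysis of pooled rat or cynomolgus plasma against Soerensen buffer pH 7.4, 12–14 kDa cut-off membrane. Compounds tested in cassettes of 2–5 at 1 μM initial total concentration, with diazepam as control. Dialysis 5 hr at 37 °C under 5% CO₂. Unbound percentage by LC/MS-MS.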

[12] = Protein binding in cynomolgus monkey plasma assessed as unbound fraction at 1 uM by micro-equilibrium dialysis based LC-MS/MS analysis; assay type: ADME, cell-free, Macaca fascicularis; how it was run: as §4
[13] = Intrinsic clearance in rat hepatocytes; assay type: ADME, cell-based, Hepatocyte; details: read-out: CLH
[14] = Intrinsic clearance in cynomolgus monkey hepatocytes; assay type: ADME, cell-based, Macaca fascicularis, Hepatocyte; details: read-out: CLH
[15] = Dose normalized AUC in cynomolgus monkey; assay type: ADME, Macaca fascicularis; details: in vivo
[16] = Dose normalized AUC in Wister-Han rat at 1 mg/kg, iv or 3 mg/kg, po administered as single dose by LC/MS-MS analysis; assay type: ADME, organism-based; details: in vivo; how it was run: as §3
[17] = Oral bioavailability in cynomolgus monkey; assay type: ADME, organism-based, Macaca fascicularis; details: in vivo
[18] = Free plasma concentration in cynomolgus monkey at 0.1 mg/kg; assay type: ADME, organism-based, Macaca fascicularis; details: in vivo
How it was run: (§5)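 Cynomolgus monkeys, 2 per group, given single oral doses of 0.01, 0.1, 1 or 10 mg/kg as a suspension in hydroxyethylcellulose/polysorbate 80/parabens vehicle, 2 mL/kg. Synacthen 14.5 µg/kg given i.m. at 1 hr. Plasma compound levels by LC/MS-MS. Average free exposure calculated from AUC0-7hr and corrected for plasma protein binding.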

[19] = Free plasma concentration in cynomolgus monkey at 1 mg/kg; assay type: ADME, organism-based, Macaca fascicularis; details: in vivo; how it was run: as §5
[20] = Free plasma concentration in cynomolgus monkey at 10 mg/kg; assay type: ADME, organism-based, Macaca fascicularis; details: in vivo; how it was run: as §5
[21] = target: T1, Cytochrome P450 11B2, mitochondrial; test: Inhibition of CYP11B2 in H295R cell assessed as reduction in aldosterone by LC/MS-MS method

SMILES: CCS(=O)(=O)N1CC(Oc2cncc(N3C(=O)c4ccc(Cl)cc4C3(C)C)c2)C1
- inhibition (Cynomolgus monkey [1]): inactive
- inhibition (Cynomolgus monkey [2]): inactive
- inhibition (Cynomolgus monkey [3]): Active
- IC50 [4]: 4 nM
- Papp at 18 h [5]: 4.17 ×10⁻⁶ cm/s
- IC50 [6]: 2 nM
- predicted hepatic clearance (CLH) [7]: 5 mL/min/kg
- clearance [8]: 3.8 mL/min/kg
- AUC(0-inf) [9]: 6370 ng·h/mL
- bioavailability [10]: 45%
- fraction unbound at 1 µM [11]: 0.052
- fraction unbound at 1 µM [12]: 0.138
- CLint scaled [13]: 26.7 mL/min/kg
- CLint scaled [14]: 7.2 mL/min/kg
- AUC/dose [15]: 1085 kg·ng·h/mL/mg
- AUC/dose [16]: 2123 kg·ng·h/mL/mg
- bioavailability [17]: 19%
- Cp(f) [18]: 0.825 ng/mL
- Cp(f) [19]: 10.3 ng/mL
- Cp(f) [20]: 86.46 ng/mL
- IC50 [21]: < 1 nM
